Reference: ChEMBL document CHEMBL3244428, “Synthesis and antifungal properties of certain 7-alkylaminopyrazolo[1,5-a]pyrimidines” (J Med Chem, 1977)
≈ marks a conversion by molar mass, not a printed value. Calls of active or inactive are those of the source. The calls are words filed in the database; no cut-off is given here.

Tests used:
[1] = tested on: Trichophyton mentagrophytes; assay: Fungistatic activity against Trichophyton mentagrophytes clinical isolate after 48 hrs by broth dilution method; format: functional
Outline: (§1)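 Broth dilution in chemically defined medium, with serial dilutions spanning 0.32 to 0.005 µmol/ml. Dermatophyte plates were read after 48 h at 30 °C.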

[2] = tested on: Trichophyton mentagrophytes; assay: Fungicidal activity against Trichophyton mentagrophytes clinical isolate after 48 hrs by broth dilution method; format: functional; outline: as §1
[3] = tested on: Trichophyton mentagrophytes; assay: Antifungal activity against Trichophyton mentagrophytes infected in guinea pig assessed as cure rate of dermal infection at nonirritating dose administered topically bid started on day 3 post infection continued for 8 days measured every other day through day 14 relative to vehicle-treated control; format: functional, organism-based
Outline: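 Guinea pig T. mentagrophytes skin infection model, treated topically. Compounds were given at non-irritating concentrations, either as a w/v solution in propylene glycol (20%), 70% sorbitol (3%) and ethanol (78%) or in a petrolatum ointment. Treated animals were compared with infected, vehicle-only controls.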

Cavia porcellus [4] = assay: Toxicity in guinea pig skin assessed as scaling administered topically bid measured on day 6; format: organism-based; settings: in vivo, topical_or_ocular
Outline: (§2)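 Intact or abraded skin of uninfected guinea pigs was treated topically with 1.0% w/v compound. The vehicle was either a solution of propylene glycol (20%), 70% sorbitol (3%) and ethanol (78%) or a petrolatum ointment. Skin was scored for erythema and scaling up to day 6, against vehicle-treated controls.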

Cavia porcellus [5] = assay: Toxicity in guinea pig skin assessed as erythema administered topically bid measured on day 6; format: organism-based; settings: in vivo, topical_or_ocular; outline: as §2
Cavia porcellus [6] = assay: Toxicity in guinea pig assessed as skin irritation administered topically bid measured on day 6; format: organism-based; settings: in vivo, topical_or_ocular; outline: as §2
[7] = Trichophyton mentagrophytes, 48 h, read-out: MIC

MIC [1, 7] | MIC [1] | Structure (SMILES) | MLC [2] | Activity [3] | Activity (Cavia porcellus [4]) | Activity (Cavia porcellus [5]) | Activity (Cavia porcellus [6])
> 320 µM | – | Cc1cc(NCC(=O)O)n2nccc2n1 | >320 µM | – | – | – | –
> 320 µM | – | Cc1cc(NCCCN2CCOCC2)n2nccc2n1.Cl | 320 µM | – | – | – | –
> 320 µM | – | CCN(CC)c1cc(C)nc2ccnn12 | >320 µM | – | – | – | –
10 µM | – | CCCCCCCCNc1ccnc2ccnn12.Cl | 80 µM | inactive | Toxic | Toxic | –
5 µM (≈ 1.99 µg/mL) | – | CCCCCCCC/C=C/CCCCCCCCNc1cc(C)nc2ccnn12 | 10 µM (≈ 3.99 µg/mL) | inactive | Toxic | Toxic | –
20 µM (≈ 5.77 µg/mL) | – | CCCCCCCCNc1cc(C(C)C)nc2ccnn12 | >320 µM | – | – | – | –
320 µM (≈ 106 µg/mL) | – | CCCCCCCCNc1cc(C)nc2c(C(=O)OCC)cnn12 | >320 µM | – | – | – | –
40 µM (≈ 9.85 µg/mL) | – | CCCCCCCNc1cc(C)nc2ccnn12 | 320 µM (≈ 78.8 µg/mL) | – | – | – | –
10 µM (≈ 4.78 µg/mL) | – | CCCCCCCC/C=C/CCCCCCCCNc1cc(C)nc2c(Br)cnn12 | 20 µM (≈ 9.55 µg/mL) | Active | – | – | –
80 µM (≈ 21.5 µg/mL) | – | CCCNc1cc(C)nc2c(Br)cnn12 | 320 µM (≈ 86.1 µg/mL) | – | – | – | –
20 µM (≈ 5.55 µg/mL) | – | CCCCCCCCSc1cc(C)nc2ccnn12 | 160 µM (≈ 44.4 µg/mL) | – | – | – | Toxic
40 µM (≈ 9.29 µg/mL) | – | CCCCCCNc1cc(C)nc2ccnn12 | 320 µM (≈ 74.3 µg/mL) | – | – | – | –
> 320 µM | – | Cc1cc(N2CCCCC2)n2nccc2n1 | >320 µM | – | – | – | –
40 µM (≈ 12.3 µg/mL) | – | Cc1cc(NCc2ccc(Cl)cc2Cl)n2nccc2n1 | >320 µM | – | – | – | –
40 µM (≈ 11.5 µg/mL) | – | CCCCCCCCCCNc1cc(C)nc2ccnn12 | >320 µM | – | – | – | –
– | – | CCCCCCCCNc1cc(C)nc2ccnn12 [listing 1 of 2 here] | – | inactive | – | – | –
– | 20 µM | CCCCCCCCNc1cc(C)nc2ccnn12.Cl | 160 µM | – | Toxic | Toxic | –
20 µM (≈ 5.21 µg/mL) | – | CCCCCCCCNc1cc(C)nc2ccnn12 [listing 2 of 2 here] | 160 µM (≈ 41.7 µg/mL) | – | Toxic | Toxic | –
> 320 µM | – | CCCCCCCCCCNc1cc(Cl)nc2ccnn12 | >320 µM | – | – | – | –
> 320 µM | – | CCCCCCCCNc1c(C)c(Cl)nc2ccnn12 | >320 µM | – | – | – | –
320 µM (≈ 102 µg/mL) | – | CCCCCCCCNc1cc(C(=O)OCC)nc2ccnn12 | >320 µM | – | – | – | –
20 µM (≈ 5.62 µg/mL) | – | CCCCCCCCNc1cc(Cl)nc2ccnn12 | 320 µM (≈ 89.9 µg/mL) | – | – | – | –
10 µM (≈ 2.74 µg/mL) | – | CCCCCCCCNc1c(C)c(C)nc2ccnn12 | >320 µM | – | – | – | –
